Key:
[1] = Plasma concentration in dog at 0.3 mg/kg, po after 180 min; format: ADME, organism-based, Canis lupus familiaris; design: dose 0.3 mg/kg, route oral
Method in brief: (§1)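 Dogs given oral dose of 0.3 mg/kg per inhibitor, three different inhibitors per dog per experiment, formulated at 6 mg/mL in triglycerides (tristearate, 6 mL). AUC estimated from plasma concentration (nM) versus time (min) plot.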

[2] = Plasma concentration in dog at 0.3 mg/kg, po after 300 min; format: ADME, organism-based, Canis lupus familiaris; design: dose 0.3 mg/kg, route oral; method in brief: as §1
[3] = Plasma concentration in dog at 0.3 mg/kg, po after 30 min; format: ADME, organism-based, Canis lupus familiaris; design: dose 0.3 mg/kg, route oral; method in brief: as §1
[4] = Plasma concentration in dog at 0.3 mg/kg, po after 360 min; format: ADME, organism-based, Canis lupus familiaris; design: dose 0.3 mg/kg, route oral; method in brief: as §1
[5] = Plasma concentration in dog at 0.3 mg/kg, po after 60 min; format: ADME, organism-based, Canis lupus familiaris; design: dose 0.3 mg/kg, route oral; method in brief: as §1
[6] = Plasma concentration in dog at 0.3 mg/kg, po after 240 min; format: ADME, organism-based, Canis lupus familiaris; design: dose 0.3 mg/kg, route oral; method in brief: as §1
[7] = Plasma concentration in dog at 0.3 mg/kg, po after 480 min; format: ADME, organism-based, Canis lupus familiaris; design: dose 0.3 mg/kg, route oral; method in brief: as §1
[8] = Plasma concentration in dog at 0.3 mg/kg, po after 15 min; format: ADME, organism-based, Canis lupus familiaris; design: dose 0.3 mg/kg, route oral; method in brief: as §1
[9] = Plasma concentration in dog at 0.3 mg/kg, po after 120 min; format: ADME, organism-based, Canis lupus familiaris; design: dose 0.3 mg/kg, route oral; method in brief: as §1
[10] = molecular target: T1, Bifunctional epoxide hydrolase 2 (Mus musculus, UniProt P34914); experiment: Inhibition of mouse recombinant soluble Epoxide hydrolase
T1 sequence (P34914 whole entry): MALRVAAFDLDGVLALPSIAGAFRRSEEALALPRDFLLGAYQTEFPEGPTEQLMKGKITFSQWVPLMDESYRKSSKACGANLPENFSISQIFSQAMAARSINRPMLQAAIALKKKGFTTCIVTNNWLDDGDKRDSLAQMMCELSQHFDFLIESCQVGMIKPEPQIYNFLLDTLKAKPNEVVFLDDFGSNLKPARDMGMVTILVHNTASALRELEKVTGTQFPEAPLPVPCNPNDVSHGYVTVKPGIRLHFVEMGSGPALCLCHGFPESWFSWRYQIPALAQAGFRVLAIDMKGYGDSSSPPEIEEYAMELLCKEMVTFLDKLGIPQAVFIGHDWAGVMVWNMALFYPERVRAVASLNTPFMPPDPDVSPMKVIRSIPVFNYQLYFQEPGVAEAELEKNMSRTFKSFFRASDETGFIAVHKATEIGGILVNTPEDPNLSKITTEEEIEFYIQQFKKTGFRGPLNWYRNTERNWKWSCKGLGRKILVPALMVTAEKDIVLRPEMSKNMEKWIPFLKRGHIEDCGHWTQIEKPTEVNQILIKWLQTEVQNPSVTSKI

[11] = molecular target: T2, Bifunctional epoxide hydrolase 2 (Homo sapiens, UniProt P34913); experiment: Inhibition of human recombinant soluble Epoxide hydrolase
T2 sequence (P34913 whole entry): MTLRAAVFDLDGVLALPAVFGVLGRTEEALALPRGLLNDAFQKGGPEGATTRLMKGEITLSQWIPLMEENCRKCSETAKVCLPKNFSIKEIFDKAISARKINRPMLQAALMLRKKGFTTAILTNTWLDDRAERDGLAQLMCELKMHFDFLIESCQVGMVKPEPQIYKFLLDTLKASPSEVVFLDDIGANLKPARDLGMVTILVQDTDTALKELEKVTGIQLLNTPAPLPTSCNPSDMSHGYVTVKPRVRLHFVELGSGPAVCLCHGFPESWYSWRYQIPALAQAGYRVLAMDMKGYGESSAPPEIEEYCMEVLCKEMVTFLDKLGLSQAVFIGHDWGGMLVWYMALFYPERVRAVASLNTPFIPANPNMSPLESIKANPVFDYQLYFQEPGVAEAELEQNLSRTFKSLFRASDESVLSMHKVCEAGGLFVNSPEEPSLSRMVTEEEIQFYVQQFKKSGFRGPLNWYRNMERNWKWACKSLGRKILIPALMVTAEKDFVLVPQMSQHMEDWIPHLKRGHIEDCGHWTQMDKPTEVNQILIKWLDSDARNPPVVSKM

[12] = Solubility in sodium phosphate buffer at pH 7.4; format: physicochemical
Method in brief: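 Solubility measured in sodium phosphate buffer, 100 mM, pH 7.4, following a previously described procedure.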

[13] = AUC in dog at 0.3 mg/kg, po; format: ADME, organism-based, Canis lupus familiaris; design: dose 0.3 mg/kg, route oral; conditions: plasma; method in brief: as §1

Compound | IC50 [10] [µM] | IC50 [11] [µM] | solubility [12] [µM] | other results
O=C(O)CCCCCCCCCCCNC(=O)NC12CC3CC(CC(C3)C1)C2 |  |  |  | concentration at 3 h [1]: 13.4 nM; concentration at 5 h [2]: 1.61 nM; concentration at 0.5 h [3]: 20.4 nM; concentration at 6 h [4]: 1.17 nM; concentration at 1 h [5]: 30.7 nM; concentration at 4 h [6]: 6.12 nM; concentration at 8 h [7]: 0.86 nM; concentration at 0.25 h [8]: 6.97 nM; concentration at 2 h [9]: 26.3 nM
N=C(N)NCCC[C@H](NC(=O)CCCNC(=O)NC1CCCCC1)C(=O)O | 1 | 25 | > 500 | 
O=C(CNC(=O)NC1CCCCC1)N[C@@H](Cc1ccccc1)C(=O)O | 18 | > 100 | > 500 | 
O=C(CCCNC(=O)NC1CCCCC1)N[C@@H](Cc1ccccc1)C(=O)O | 1.6 | 21 | > 500 | 
O=C(CCCCCNC(=O)NC12CC3CC(CC(C3)C1)C2)N[C@@H](Cc1ccccc1)C(=O)N[C@@H](Cc1c[nH]c2ccccc12)C(=O)O |  |  | > 500 | concentration at 0.5 h [3]: 0.82 nM; Ki [11]: 0.015 µM; concentration at 1 h [5]: 0.33 nM; AUC [13]: < 1.67 nM·h; concentration at 0.25 h [8]: 0.62 nM
O=C(CCCNC(=O)NC1CCCCC1)N[C@@H](Cc1cnc[nH]1)C(=O)O | 0.05 | 30 | > 500 | 

The next lines start with results.

IC50 [10] [µM] | IC50 [11] [µM] | solubility [12] [µM] | Compound | other results
> 100 | > 100 | > 500 | NC(N)=NCCC[C@H](NC(=O)CNC(=O)NC1CCCCC1)C(=O)O | 
> 100 | > 100 | > 500 | O=C(O)CC[C@H](NC(=O)CNC(=O)NC1CCCCC1)C(=O)O | 
> 100 | > 100 | > 500 | CC(C)[C@H](NC(=O)CNC(=O)NC1CCCCC1)C(=O)O | 
1.7 | 24 | > 500 | O=C(O)CC[C@H](NC(=O)CCCNC(=O)NC1CCCCC1)C(=O)O | 
36 | > 100 | > 500 | O=C(CNC(=O)NC1CCCCC1)N[C@@H](Cc1cnc[nH]1)C(=O)O | 

— ChEMBL document CHEMBL1137287, “Peptidyl-urea based inhibitors of soluble epoxide hydrolases” (Bioorg Med Chem Lett, 2006)
